Experimental data taken from ChEMBL document CHEMBL1155169, “Influence of morbid obesity on the single-dose pharmacokinetics of daptomycin” (Antimicrob Agents Chemother, 2007).

Columns and labels:
Homo sapiens [1] = organism: Homo sapiens; test: Volume of distribution per kg of ideal body weight in normal weight human at 236 mg infused over 30 mins; format: ADME, organism-based; conditions: in vivo, iv, 0.5 h
[2] = Protein binding in morbidly obese human serum at 461 mg infused over 30 mins; format: ADME, cell-free; conditions: iv, read-out: PB (converted)
In short: (§1)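 Serum (separator tubes) was drawn at 0.5, 2 and 8 h after a single 30-min IV infusion of 4 mg/kg (total body weight) in adult females. Samples were spun at 1,500 × g for 10 min and stored at −80°C. Binding was measured by equilibrium dialysis, solid-phase extraction and LC-MS, linear over 1–250 μg/ml.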

[3] = Half life in morbidly obese human at 461 mg infused over 30 mins; format: ADME, organism-based; conditions: in vivo, iv
In short: (§2)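 Single 30-min IV infusion at 4 mg/kg total body weight in adult females. Plasma sampled at 0.5, 1, 1.5, 2, 4, 8, 12 and 24 h and assayed by HPLC-UV at 214 nm. kel came from log-linear regression, giving t1/2 = ln2/kel. AUC0-∞ is the linear-trapezoidal AUC0-24 plus C24/kel.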

Homo sapiens [4] = organism: Homo sapiens; test: Total clearance per kg of ideal body weight in normal weight human at 236 mg infused over 30 mins; format: ADME, organism-based; conditions: in vivo, iv, 0.5 h
In short: (§3)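 Adult females received 4 mg/kg daptomycin by total body weight, IV over 30 min. Plasma sampled to 24 h and assayed by HPLC-UV at 214 nm. Total clearance = dose/AUC0-∞ (trapezoidal AUC0-24 plus C24/kel). Normalized to total body weight, ideal body weight (45.5 + 2.3 × inches over 5 ft) or fat-free weight from bioelectric impedance.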

[5] = Renal clearance in normal weight human at 236 mg infused over 30 mins; format: ADME, organism-based, Kidney; conditions: in vivo, iv, read-out: CL_renal (converted)
In short: (§4)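 Adult females were given a single 30-min IV infusion (4 mg/kg total body weight). Bladder voided before dosing, then urine collected for 24 h. Urine and plasma assayed by HPLC-UV at 214 nm. Renal clearance = 24-h urinary amount / plasma AUC0-24. Normalized to total body weight, ideal body weight or bioimpedance fat-free weight.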

[6] = Renal clearance per kg of total body weight in morbidly obese human at 461 mg infused over 30 mins; format: ADME, organism-based, Kidney; conditions: in vivo, iv, read-out: CL_renal (converted); in short: as §4
Homo sapiens [7] = organism: Homo sapiens; test: Volume of distribution per kg of ideal body weight in morbidly obese human at 461 mg infused over 30 mins; format: ADME, organism-based; conditions: in vivo, iv, 0.5 h
[8] = Renal clearance per kg of fat-free weight in normal weight human at 236 mg infused over 30 mins; format: ADME, organism-based, Kidney; conditions: in vivo, iv, read-out: CL_renal (converted); in short: as §4
Homo sapiens [9] = organism: Homo sapiens; test: Volume of distribution per kg of fat-free weight in normal weight human at 236 mg infused over 30 mins; format: ADME, organism-based; conditions: in vivo, iv, 0.5 h
[10] = Renal clearance per kg of ideal body weight in morbidly obese human at 461 mg infused over 30 mins; format: ADME, organism-based, Kidney; conditions: in vivo, iv, read-out: CL_renal (converted); in short: as §4
[11] = Half life in normal weight human at 236 mg infused over 30 mins; format: ADME, organism-based; conditions: in vivo, iv; in short: as §2
Homo sapiens [12] = organism: Homo sapiens; test: Volume of distribution per kg of total body weight in normal weight human at 236 mg infused over 30 mins; format: ADME, organism-based; conditions: in vivo, iv, 0.5 h
[13] = AUC (0 to infinity) in morbidly obese human at 461 mg infused over 30 mins; format: ADME, organism-based; design: dose 461 mg, time infinity; conditions: plasma, iv; in short: as §2
[14] = Volume of distribution in normal weight human at 236 mg infused over 30 mins; format: ADME, organism-based; conditions: in vivo, iv
Homo sapiens [15] = organism: Homo sapiens; test: Volume of distribution per kg of fat-free weight in morbidly obese human at 461 mg infused over 30 mins; format: ADME, organism-based; conditions: in vivo, iv, 0.5 h
Homo sapiens [16] = organism: Homo sapiens; test: Volume of distribution per kg of total body weight in morbidly obese human at 461 mg infused over 30 mins; format: ADME, organism-based; conditions: in vivo, iv, 0.5 h
Homo sapiens [17] = organism: Homo sapiens; test: Total clearance per kg of total body weight in normal weight human at 236 mg infused over 30 mins; format: ADME, organism-based; conditions: in vivo, iv, 0.5 h; in short: as §3
[18] = Cmin in normal weight human at 236 mg infused over 30 mins after 24 hrs; format: ADME, organism-based; conditions: in vivo, iv, read-out: Cmin
[19] = Cmax in morbidly obese human at 461 mg infused over 30 mins; format: ADME, organism-based; design: dose 461 mg; conditions: in vivo, iv
[20] = Total clearance in morbidly obese human at 461 mg infused over 30 mins; format: ADME, organism-based; conditions: in vivo, iv; in short: as §3
Homo sapiens [21] = organism: Homo sapiens; test: Total clearance per kg of fat-free weight in normal weight human at 236 mg infused over 30 mins; format: ADME, organism-based; conditions: in vivo, iv, 0.5 h; in short: as §3
[22] = Protein binding in normal weight human serum at 236 mg infused over 30 mins; format: ADME, cell-free; conditions: iv, read-out: PB (converted); in short: as §1
Homo sapiens [23] = organism: Homo sapiens; test: Total clearance per kg of ideal body weight in morbidly obese human at 461 mg infused over 30 mins; format: ADME, organism-based; conditions: in vivo, iv, 0.5 h; in short: as §3
Homo sapiens [24] = organism: Homo sapiens; test: Total clearance per kg of total body weight in morbidly obese human at 461 mg infused over 30 mins; format: ADME, organism-based; conditions: in vivo, iv, 0.5 h; in short: as §3
[25] = Renal clearance in morbidly obese human at 461 mg infused over 30 mins; format: ADME, organism-based, Kidney; conditions: in vivo, iv, read-out: CL_renal (converted); in short: as §4
[26] = Cmax in human at 4 mg/kg of total body weight; format: ADME, organism-based; design: dose 4 mg/kg; conditions: in vivo
Homo sapiens [27] = organism: Homo sapiens; test: Total clearance per kg of fat-free weight in morbidly obese human at 461 mg infused over 30 mins; format: ADME, organism-based; conditions: in vivo, iv, 0.5 h; in short: as §3
[28] = Total clearance in normal weight human at 236 mg infused over 30 mins; format: ADME, organism-based; conditions: in vivo, iv; in short: as §3
[29] = Renal clearance per kg of fat-free weight in morbidly obese human at 461 mg infused over 30 mins; format: ADME, organism-based, Kidney; conditions: in vivo, iv, read-out: CL_renal (converted); in short: as §4
[30] = Renal clearance per kg of ideal body weight in normal weight human at 236 mg infused over 30 mins; format: ADME, organism-based, Kidney; conditions: in vivo, iv, read-out: CL_renal (converted); in short: as §4
[31] = AUC (0 to infinity) in normal weight human at 236 mg infused over 30 mins; format: ADME, organism-based; design: dose 236 mg, time infinity; conditions: plasma, iv; in short: as §2
[32] = Renal clearance per kg of total body weight in normal weight human at 236 mg infused over 30 mins; format: ADME, organism-based, Kidney; conditions: in vivo, iv, read-out: CL_renal (converted); in short: as §4
[33] = Cmax in normal weight human at 236 mg infused over 30 mins; format: ADME, organism-based; design: dose 236 mg; conditions: in vivo, iv
[34] = Volume of distribution in morbidly obese human at 461 mg infused over 30 mins; format: ADME, organism-based; conditions: in vivo, iv
[35] = Cmin in morbidly obese human at 461 mg infused over 30 mins after 24 hrs; format: ADME, organism-based; conditions: in vivo, iv, read-out: Cmin

CCCCCCCCCC(=O)N[C@@H](Cc1c[nH]c2ccccc12)C(=O)N[C@H](CC(N)=O)C(=O)N[C@@H](CC(=O)O)C(=O)N[C@@H]1C(=O)NCC(=O)N[C@@H](CCCN)C(=O)N[C@@H](CC(=O)O)C(=O)N[C@H](C)C(=O)N[C@@H](CC(=O)O)C(=O)NCC(=O)N[C@H](CO)C(=O)N[C@@H]([C@H](C)CC(=O)O)C(=O)N[C@@H](CC(=O)c2ccccc2N)C(=O)O[C@@H]1C
Vd (Homo sapiens [1]): 0.14 L | fraction unbound at 0.5 h [2]: 0.112 | half-life [3]: 8.68 h | CL (Homo sapiens [4]): 0.013 L/h | CL renal at 0.5 h [5]: 9.83 mL/min | CL renal at 0.5 h [6]: 0.0733 mL/min | Vd (Homo sapiens [7]): 0.19 L | CL renal at 0.5 h [8]: 0.217 mL/min | Vd (Homo sapiens [9]): 0.18 L | CL renal at 0.5 h [10]: 0.16 mL/min | half-life [11]: 7.72 h | Vd (Homo sapiens [12]): 0.13 L | AUC(0-inf) [13]: 581 µg·h/mL | Vd [14]: 7.69 L | Vd (Homo sapiens [15]): 0.18 L | Vd (Homo sapiens [16]): 0.09 L | CL (Homo sapiens [17]): 0.012 L/h | concentration at 24 h [18]: 3390 ng/mL | Cmax [19]: 67300 ng/mL | clearance [20]: 13.7 mL/min | CL (Homo sapiens [21]): 0.016 L/h | fraction unbound at 0.5 h [22]: 0.1 | CL (Homo sapiens [23]): 0.016 L/h | CL (Homo sapiens [24]): 0.0071 L/h | CL renal at 0.5 h [25]: 8.33 mL/min | Cmax [26]: 42300 ng/mL | CL (Homo sapiens [27]): 0.015 L/h | clearance [28]: 12.2 mL/min | CL renal at 0.5 h [29]: 0.153 mL/min | CL renal at 0.5 h [30]: 0.165 mL/min | AUC(0-inf) [31]: 346 µg·h/mL | CL renal at 0.5 h [32]: 0.158 mL/min | Cmax [33]: 42300 ng/mL | Vd [34]: 10 L | concentration at 24 h [35]: 6550 ng/mL
